H69AR inhibit: growth inhibitors of human H69AR lung tumor cells | H69AR lung tumor viability, ATP luminescence, 72 h; stronger effect = lower value | viability, % at 10 µM | 85,000 tested, 6% active | AID 598;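 active means viability at or below 40%; inactive means viability above 40%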;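 further: multidrug resistant small cell line overexpressing MRP-1 efflux transporter; 100% = mean luminescence of untreated control wells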
HUVEC inhibit: inhibitors of human endothelial cell proliferation; HUVEC proliferation, CellTiter-Glo luminescence, 72 h; stronger effect = lower value; viability, % at 10 µM (by protocol); 86,000 tested, 1.1% active; AID 648;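 active means viability at or below 30%; inactive means viability above 30%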;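 further: 100% = median luminescence of DMSO-only cell control wells on each plate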
cytoskel mod: alters cytoskeleton assembly in HUVEC cells; HUVEC TNFa F-actin phalloidin imaging, high content; 91,000 tested, 0.18% active; inhibition, % at 2 µM; AID 836;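 active means inhibition above the batch mean plus 3 SD and confirmed as a hit by visual image inspection, cut at about 30% in these data, passing the limit was not always enough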
Jurkat tox 60K: cytotoxicity toward Jurkat cells. Jurkat E6.1 viability, ATP luminescence, 48 h. inhibition, % at 4 µM. 56,000 tested, 1.2% active;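 active means inhibition above the mean inhibition of all tested compounds plus 3 SD, cut at about 28% in these data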
PTK2B oligo ant: Pyk2 (human) oligomerization antagonism; AID 1347419; Q293 cells, Pyk2 FERM NanoBiT luminescence; stronger effect = lower value; 99,000 tested, 0.83% active; Q14289; z-score (the deposit names both 25 µM and 10 µM);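 active means Z-score of -3 or lower, scaled per plate to the spread of control and sample wells; inactive means z-score above -3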;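 further: negative z-score means lost luminescence so less FERM oligomerization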
Lung fibro prol: blocks proliferation of human lung fibroblasts. 85,000 tested, 1.1% active. LL 47 human lung fibroblast viability, ATP luminescence; stronger effect = lower value. viability, % at 10 µM;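 active means viability at or below 50% in the single dose screen; inactive means viability above 50%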;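 further: compound exposure lasted 72 h before the ATP readout; 100% = median luminescence of untreated cell-only wells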
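Test system: LL 47 human lung fibroblasts; Quantity: 1,150 cells/well; Buffer or medium: IMEM plus 15% FBS; Dosing: tenfold compound dosing solution, DMSO at 0.1%; Timing: overnight cell rest, 72 h compound treatment at 37 °C; Detection: ATP-based CellTiter-Glo luminescent readout; Read-out basis: viability percentage against median untreated-cell control; Controls: cell-only wells, no compound.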
* marks the source's active call; other numbers are inactive results; . = no result given. This is a sample that favours compounds with a hit; in the whole collection about 6% have one here.

SMILES	H69AR inhibit	HUVEC inhibit	cytoskel mod	Jurkat tox 60K	PTK2B oligo ant	Lung fibro prol
O=C(c1cc(-c2ccco2)on1)N1CCN(C(c2ccccc2)c2ccccc2)CC1	97	104	3	2	0.28	95
Cc1onc(-c2c(F)cccc2Cl)c1C(=O)Nc1cccc2nsnc12	80	109	-5	5	-1	106
CCOc1cc(-c2cc(-c3ccc(N)cc3)nc(N)c2C#N)ccc1O	3.6*	66	3	-5	-3.8*	95
O=C1CC(NCCC2=CCCCC2)C(=O)N1c1cccc(Cl)c1Cl (centres undefined)	.	.	14	.	.	.
Cc1cc(C)nc(NS(=O)(=O)c2ccc(NC(=O)c3ccc(S(=O)(=O)N4CCOCC4)cc3)cc2)n1	.	.	13	.	-0.1	.
Cc1ccc(C(=O)c2c(C)oc3c2C(=O)C(=O)c2ccccc2-3)cc1	1.0*	57	16	.	-3.8*	2.1*
COc1c(Br)cc(Br)cc1/C=N/n1c(C)nnc1C	25*	59	9	8	0.45	71
CC(NC(=O)NC1CCCCC1)C(c1cccs1)N1CCN(c2ccccc2)CC1 (centres undefined)	78	75	-8	.	.	90
CCn1c(SCC(=O)N2c3ccccc3CCc3ccccc32)nc2c1c(=O)n(C)c(=O)n2C	14*	94	-17	6	0.55	99
O=C(Cn1c(C(=O)N2CCc3ccccc3C2)cc2sccc21)c1ccccc1	94	100	19	1	-4*	102
COc1ccc(S(=O)(=O)N2CCCCCC2)cc1C(=O)OCc1c(C)noc1C	76	89	-39	3	-1	88
O=c1oc(-c2cccc(S(=O)(=O)N3CCOCC3)c2)nc2ccccc12	83	91	.	-2	0.03	98
O=c1[nH]c2ccccc2n1Cc1ccccc1	94	101	1	.	.	92
CC(C)(C)NS(=O)(=O)c1ccc(OCC(=O)NCCC2=CCCCC2)cc1	103	93	.	.	-0.36	100
C=CCS(=O)(=O)c1nc2ccccc2s1	1.1*	81	0	.	0.25	77
CCN(CCNC(=O)C1CCN(S(C)(=O)=O)CC1)c1ccccc1	96	96	.	-8	0.04	98
O=[N+]([O-])c1ccc(C(=Nc2cccc3ccccc23)N2CCOCC2)cc1	.	.	6	.	-3.5*	.
N#CC1=C(Nc2ccccc2)SC=C(c2ccc(F)cc2)N=C1N1CCOCC1	101	95	-2	.	.	95
Cc1ccccc1NC(=O)c1ccc(Cl)c(NC(=O)c2ccncc2)c1	.	.	.	.	0.08	.
C#CCn1c(S(=O)(=O)Cc2ccc(C)cc2)nc(-c2ccccc2)c1-c1ccccc1	.	.	16	.	-3.4*	.
CCOC(=O)c1c(NC(=O)CSc2nc(C)cc(C)c2C#N)sc(C(C)=O)c1C	19*	38	7	-4	-0.51	59
O=C(CN1CCC(NC(=O)c2ccco2)CC1)Nc1cccc2ccccc12	84	101	0	.	-1.1	93
Cc1ccc(Sc2oc(/C=N/n3cnnc3)cc2Br)cc1	23*	91	11	4	-0.48	71
CCn1c2ccccc2c2cc(NC(=O)CSc3nnc(-c4ccc(OC)c(OC)c4)n3N)ccc21	22*	83	6	.	-0.85	107
CC1(C)COC(c2ccc(F)c([N+](=O)[O-])c2)=N1	.	.	.	.	-0.54	.
SMILES	H69AR inhibit	HUVEC inhibit	cytoskel mod	Jurkat tox 60K	PTK2B oligo ant	Lung fibro prol
c1ccc(Cn2c(-c3cncs3)nc3ccccc32)cc1	93	111	11	.	-0.09	95
Cc1noc(C)c1CSc1nc2ccccc2c(=O)n1-c1ccccc1	17*	61	8	89*	-0.85	58
Cc1cccc(C)c1OC(=O)CN(c1ccc(Cl)cc1)S(C)(=O)=O	.	.	.	.	-1.5	.
CCNc1ccc(Br)cc(C(=O)/C=C/c2ccccc2Cl)c1=O	2.0*	7.6*	1	.	0.27	40*
Cc1ccccc1S(=O)(=O)Cc1ccc(C(=O)N2CCN(c3cccc(C)c3C)CC2)o1	.	.	.	93*	-1.9	.
COc1ccc(CCNC(=O)c2n[nH]c(=O)c3ccccc23)cc1	95	102	.	.	-0.19	103
O=C(Nc1ccc(CN2CCOCC2)cc1)c1ccc(-c2cc(Cl)ccc2Cl)o1	21*	40	0	.	-1.5	93
COc1cccc(N2CCN(c3ncnc4c3[nH]c3ccc(F)cc34)CC2C)c1 (centres undefined)	4.0*	2.3*	0	.	-1.8	1.9*
Cc1nc(C)c(-c2csc(NCc3ccco3)n2)s1	93	95	.	-1	0.81	97
Cc1cc(C(=O)Nc2ccccc2C(F)(F)F)no1	95	101	-7	-3	1.4	108
Nc1nc(C2CCCN2S(=O)(=O)c2ccc(Cl)cc2)cs1 (centres undefined)	98	99	-39	9	-3.2*	102
Cc1cc(C)n(-c2ccc(C(=O)Nc3ccc(S(=O)(=O)NCc4ccco4)cc3)cc2)n1	65	58	6	65*	-2.3	87
Cc1ccc(S(=O)(=O)Nc2ccc3nc(C)sc3c2)cc1	95	95	11	.	1.5	105
O=C(Nc1ccccc1)N1CCC(c2nc(-c3ccc(S(=O)(=O)N4CCOCC4)cc3)no2)CC1	82	62	-3	33*	1.1	60
COc1ccc(-c2cn3c(C)c(C(=O)NCc4ccc5c(c4)OCO5)sc3n2)cc1	88	83	2	-1	.	95
CC1Cc2ccccc2N1C(=O)COC(=O)Cn1nnc(-c2ccccc2)n1 (centres undefined)	22*	98	-8	4	0.51	101
CCCSc1nsc(NC(=O)C(c2ccccc2)c2ccccc2)n1	18*	68	1	.	-3.1*	87
N#Cc1c(N)nc(SCc2ccncc2)c(C#N)c1-c1cccs1	85	83	.	14	-3.9*	65
CCOC(=O)N1CCN(c2nc(N(c3ccccc3)c3ccccc3)nc(-n3ccnc3)n2)CC1	21*	89	.	-7	.	92
CC(/C=C/c1ccco1)=N\NC(=O)c1cc(C)[nH]n1	.	.	61*	.	1.6	.
CC1=C(C(=O)OC2CCCC2)C(c2ccc(C)o2)C2=C(CC(c3cccs3)CC2=O)N1 (centres undefined)	35*	93	10	8	-1.5	85
Cc1cc(Cl)ccc1OCc1nc(-c2ccc(O)cc2)n[nH]1	22*	72	23	21	-1.8	111
CN(C)S(=O)(=O)c1ccc2nc(NC(=O)c3cccs3)sc2c1	29*	79	8	.	-2.3	110
CC(C)n1c(SCC(=O)Nc2nc3ccccc3s2)nc2c1c(=O)n(C)c(=O)n2C	29*	69	2	.	-3.7*	96
CCOC(=O)c1[nH]c(C)c(C(=O)N2CCN(c3ccccc3)CC2)c1C	104	104	0	-6	-0.24	94

Assay outcomes as filed in PubChem BioAssay.
